Laboratory results published in ChEMBL document CHEMBL4627393, “Discovery of Potent, Selective, and State-Dependent NaV1.7 Inhibitors with Robust Oral Efficacy in Pain Models: Structure-Activity Relationship and Optimization of Chroman and Indane Aryl Sulfonamides” (J Med Chem, 2020).
Values belong to the molecule of their own block, whether it stands above or below them.

Assays:
[1] = AUClast in Sprague-Dawley rat at 10 mg/kg, po measured upto 24 hrs by LC/MS-MS analysis; type: ADME, organism-based; design: time < 24 hr, dose 10 mg/kg, route oral; conditions: in vivo
[2] = Cmax in Sprague-Dawley rat at 1 mg/kg, iv measured upto 24 hrs by LC/MS-MS analysis; type: ADME, organism-based; design: dose 1 mg/kg, route intravenous; conditions: in vivo
[3] = Apparent permeability across apical to basolateral side in human Caco2 cells; type: ADME, cell-based; conditions: Caco-2
[4] = Cmax in Sprague-Dawley rat at 10 mg/kg, po measured upto 24 hrs by LC/MS-MS analysis; type: ADME, organism-based; design: dose 10 mg/kg, route oral; conditions: in vivo
[5] = Metabolic stability in mouse liver microsomes assessed as metabolic rate at 1 uM preincubated for 5 mins followed by NADPH addition and measured up to 30 mins by LC/MS-MS analysis; type: ADME, Microsome; conditions: 0.5 h
[6] = Apparent permeability across basolateral to apical side in human Caco2 cells; type: ADME, cell-based; conditions: Caco-2
[7] = Cmax in BALB/c mouse at 10 mg/kg, po measured upto 24 hrs by LC/MS-MS analysis; type: ADME, organism-based; design: dose 10 mg/kg, route oral; conditions: in vivo
[8] = AUClast in Beagle dog at 1 mg/kg, iv administered as infusion for 15 mins followed by compound washout and subsequent compound dosing at 5 mg/kg, po measured up to 24 hrs by LC/MS-MS analysis; type: ADME, organism-based, Canis lupus familiaris; conditions: in vivo
[9] = Volume of distribution at steady state in Sprague-Dawley rat at 1 mg/kg, iv measured upto 24 hrs by LC/MS-MS analysis; type: ADME, organism-based; conditions: in vivo, read-out: Vdss
[10] = Clearance in Beagle dog at 1 mg/kg, iv administered as infusion for 15 mins by LC/MS-MS analysis; type: ADME, organism-based, Canis lupus familiaris; conditions: in vivo
[11] = Oral bioavailability in Sprague-Dawley rat at 10 mg/kg measured upto 24 hrs by LC/MS-MS analysis; type: ADME, organism-based; conditions: in vivo
How it was run: (§1)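 Pharmacokinetics were run with an IV dose of 1 mg/kg and a PO dose of 10 mg/kg. Parameters reported were AUClast, Cmax, CL, T1/2, Vss and %F.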

[12] = Oral bioavailability in BALB/c mouse at 10 mg/kg measured upto 24 hrs by LC/MS-MS analysis; type: ADME, organism-based; conditions: in vivo; how it was run: as §1
[13] = Metabolic stability in rat liver microsomes assessed as metabolic rate at 1 uM preincubated for 5 mins followed by NADPH addition and measured up to 30 mins by LC/MS-MS analysis; type: ADME, Microsome; conditions: 0.5 h
[14] = AUClast in BALB/c mouse at 1 mg/kg, iv measured upto 24 hrs by LC/MS-MS analysis; type: ADME, organism-based; design: time < 24 hr, dose 1 mg/kg, route intravenous; conditions: in vivo
[15] = Clearance in BALB/c mouse at 1 mg/kg, iv measured upto 24 hrs by LC/MS-MS analysis; type: ADME, organism-based; conditions: in vivo
[16] = Cmax in Beagle dog at 1 mg/kg, iv administered as infusion for 15 mins followed by compound washout and subsequent compound dosing at 5 mg/kg, po measured up to 24 hrs by LC/MS-MS analysis; type: ADME, organism-based, Canis lupus familiaris; conditions: in vivo
[17] = Cmax in BALB/c mouse at 1 mg/kg, iv measured upto 24 hrs by LC/MS-MS analysis; type: ADME, organism-based; design: dose 1 mg/kg, route intravenous; conditions: in vivo
[18] = AUClast in BALB/c mouse at 10 mg/kg, po measured upto 24 hrs by LC/MS-MS analysis; type: ADME, organism-based; design: dose 10 mg/kg, time < 24 hr, route oral; conditions: in vivo
[19] = Bioavailability in Beagle dog at 1 mg/kg, iv administered as infusion for 15 mins followed by compound washout and subsequent compound dosing at 5 mg/kg, po measured up to 24 hrs by LC/MS-MS analysis; type: ADME, organism-based, Canis lupus familiaris; conditions: in vivo
[20] = Half life in BALB/c mouse at 1 mg/kg, iv measured upto 24 hrs by LC/MS-MS analysis; type: ADME, organism-based; conditions: in vivo
[21] = Volume of distribution at steady state in Beagle dog at 1 mg/kg, iv administered as infusion for 15 mins by LC/MS-MS analysis; type: ADME, organism-based, Canis lupus familiaris; conditions: in vivo, read-out: Vdss; how it was run: as §1
[22] = AUClast in Sprague-Dawley rat at 1 mg/kg, iv measured upto 24 hrs by LC/MS-MS analysis; type: ADME, organism-based; design: dose 1 mg/kg, time < 24 hr, route intravenous; conditions: in vivo
[23] = Clearance in Sprague-Dawley rat at 1 mg/kg, iv measured upto 24 hrs by LC/MS-MS analysis; type: ADME, organism-based; conditions: in vivo
[24] = AUClast in Beagle dog at 1 mg/kg, iv administered as infusion for 15 mins by LC/MS-MS analysis; type: ADME, organism-based, Canis lupus familiaris; design: dose 1 mg/kg, time 0 - last, route intravenous; conditions: in vivo
[25] = Lipophilicity, log D of the compound; type: physicochemical; conditions: octanol/water
[26] = Metabolic stability in monkey liver microsomes assessed as metabolic rate at 1 uM preincubated for 5 mins followed by NADPH addition and measured up to 30 mins by LC/MS-MS analysis; type: ADME, Macaca mulatta, Microsome; conditions: rhesus monkey, 0.5 h
[27] = Metabolic stability in human liver microsomes assessed as metabolic rate at 1 uM preincubated for 5 mins followed by NADPH addition and measured up to 30 mins by LC/MS-MS analysis; type: ADME, Microsome; conditions: 0.5 h
[28] = Cmax in Beagle dog at 1 mg/kg, iv administered as infusion for 15 mins by LC/MS-MS analysis; type: ADME, organism-based, Canis lupus familiaris; design: dose 1 mg/kg, route intravenous; conditions: in vivo
[29] = Half life in Beagle dog at 1 mg/kg, iv administered as infusion for 15 mins by LC/MS-MS analysis; type: ADME, organism-based, Canis lupus familiaris; conditions: in vivo
[30] = Metabolic stability in dog liver microsomes assessed as metabolic rate at 1 uM preincubated for 5 mins followed by NADPH addition and measured up to 30 mins by LC/MS-MS analysis; type: ADME, Canis lupus familiaris, Microsome; conditions: 0.5 h
[31] = Half life in Sprague-Dawley rat at 1 mg/kg, iv measured upto 24 hrs by LC/MS-MS analysis; type: ADME, organism-based; conditions: in vivo
[32] = Volume of distribution at steady state in BALB/c mouse at 1 mg/kg, iv measured upto 24 hrs by LC/MS-MS analysis; type: ADME, organism-based; conditions: in vivo, read-out: Vdss; how it was run: as §1
[33] = Drug concentration in brain of formalin-induced C57BL/6 mouse model of nociceptive pain at 30 mg/kg, po administered 30 mins before formalin stimulation and measured after 40 mins

SMILES: O=S(=O)(Nc1ncccn1)c1ccc2c(c1)OCC[C@@H]2c1ccc(C(F)(F)F)cc1-c1ccc(F)nc1
AUC(0-t) at 24 h [1]: 111 µM·h
Cmax [2]: 1.7 µM
Papp [3]: 41.8 ×10⁻⁶ cm/s
Cmax [4]: 6.6 µM
Drug metabolism [5]: 0 nmol/min/mg
Papp [6]: 33.4 ×10⁻⁶ cm/s
Cmax [7]: 17 µM
AUC(0-t) [8]: 218 µM·h
Vd [9]: 1.2 L/kg
clearance [10]: 0.3 mL/min/kg
bioavailability [11]: 74%
bioavailability [12]: > 100%
Drug metabolism [13]: 0 nmol/min/mg
AUC(0-t) at 24 h [14]: 12 µM·h
clearance [15]: 2.6 mL/min/kg
Cmax [16]: 14 µM
Cmax [17]: 2 µM
AUC(0-t) at 24 h [18]: 171 µM·h
bioavailability [19]: 78%
half-life [20]: 3.2 h
Vd [21]: 0.5 L/kg
AUC(0-t) at 24 h [22]: 15 µM·h
clearance [23]: 2 mL/min/kg
AUC(0-t) at 0.25 h [24]: 70 µM·h
logD [25]: 2.8
Drug metabolism [26]: 0.01 nmol/min/mg
Drug metabolism [27]: 0 nmol/min/mg
Cmax [28]: 5.7 µM
half-life [29]: 24 h
Drug metabolism [30]: 0.03 nmol/min/mg
half-life [31]: 9.8 h
Vd [32]: 0.8 L/kg

SMILES: O=S(=O)(Nc1ncccn1)c1ccc2c(c1)OCC[C@@H]2c1ccc(C(F)(F)F)cc1N1CCOCC1
AUC(0-t) at 24 h [1]: 19 µM·h
Cmax [2]: 2.1 µM
Papp A→B [3]: 37.6 ×10⁻⁶ cm/s
Cmax [4]: 2.1 µM
Drug metabolism [5]: 0.16 nmol/min/mg
Papp B→A [6]: 25.4 ×10⁻⁶ cm/s
Cmax [7]: 9.6 µM
Vd [9]: 1.2 L/kg
clearance [10]: 0.5 mL/min/kg
bioavailability [11]: 31%
bioavailability [12]: 50%
Drug metabolism [13]: 0.02 nmol/min/mg
AUC(0-t) at 24 h [14]: 12 µM·h
clearance [15]: 2.5 mL/min/kg
Cmax [17]: 2 µM
AUC(0-t) at 24 h [18]: 62 µM·h
half-life [20]: 4.3 h
Vd [21]: 0.5 L/kg
AUC(0-t) at 24 h [22]: 5.9 µM·h
clearance [23]: 5.1 mL/min/kg
AUC(0-t) at 0.25 h [24]: 48 µM·h
logD [25]: 2.7
Drug metabolism [26]: 0.03 nmol/min/mg
Drug metabolism [27]: 0.02 nmol/min/mg
Cmax [28]: 4.9 µM
brain concentration at 40 min [33]: < 1 µM
half-life [29]: 11 h
Drug metabolism [30]: 0.02 nmol/min/mg
half-life [31]: 2.8 h
Vd [32]: 0.81 L/kg

SMILES: O=S(=O)(Nc1ccncn1)c1ccc2c(c1)OCC[C@@H]2c1ccc(C(F)(F)F)cc1N1CCOCC1
logD [25]: 2

The remaining lines, values ahead:

AUC(0-t) at 24 h [1]: 112 µM·h
Cmax [2]: 2.6 µM
Papp A→B [3]: 39.5 ×10⁻⁶ cm/s
Cmax [4]: 19 µM
Drug metabolism [5]: 0.04 nmol/min/mg
Papp B→A [6]: 36.8 ×10⁻⁶ cm/s
Cmax [7]: 18 µM
AUC(0-t) [8]: 50 µM·h
Vd [9]: 0.8 L/kg
bioavailability [11]: > 100%
bioavailability [12]: 83%
Drug metabolism [13]: 0.02 nmol/min/mg
AUC(0-t) at 24 h [14]: 7.6 µM·h
Cmax [16]: 8.5 µM
Cmax [17]: 3 µM
AUC(0-t) at 24 h [18]: 63 µM·h
bioavailability [19]: 51%
half-life [20]: 1.5 h
Vd [21]: 0.4 L/kg
AUC(0-t) at 24 h [22]: 5.5 µM·h
AUC(0-t) at 0.25 h [24]: 19 µM·h
logD [25]: 2.3
Drug metabolism [26]: 0.02 nmol/min/mg
Drug metabolism [27]: 0 nmol/min/mg
Cmax [28]: 6.5 µM
brain concentration at 40 min [33]: < 1 µM
half-life [29]: 2.5 h
Drug metabolism [30]: 0.02 nmol/min/mg
half-life [31]: 1.9 h
Vd [32]: 0.6 L/kg
SMILES: Cc1ccc(-c2cc(C(F)(F)F)ccc2[C@H]2CCOc3cc(S(=O)(=O)Nc4ncccn4)ccc32)cn1

logD [25]: 1.4
SMILES: O=S(=O)(Nc1nccs1)c1ccc2c(c1)OCC[C@@H]2c1ccc(C(F)(F)F)cc1N1CCNCC1

Drug metabolism [5]: 0.1 nmol/min/mg
Cmax [7]: 6 µM
bioavailability [12]: 68%
Drug metabolism [13]: 0.04 nmol/min/mg
AUC(0-t) at 24 h [14]: 2.2 µM·h
clearance [15]: 14 mL/min/kg
Cmax [17]: 1.3 µM
AUC(0-t) at 24 h [18]: 15 µM·h
half-life [20]: 2 h
logD [25]: 2.2
Drug metabolism [27]: 0.05 nmol/min/mg
Vd [32]: 2.2 L/kg
SMILES: Cn1nccc1-c1cc(C(F)(F)F)ccc1[C@H]1CCOc2cc(S(=O)(=O)Nc3nccs3)ccc21
